Laboratory results from ChEMBL document CHEMBL1148671, “Synthesis and antibacterial activity of C12 des-methyl ketolides” (2006).
≈ marks a conversion by molar mass, not a printed value.

Columns and labels:
Assay type in all cases: functional
Streptococcus pneumoniae [1] = assay: Antibacterial activity against erythromycin-resistant Streptococcus pneumoniae mef 5654 by broth microdilution method
Haemophilus influenzae [2] = assay: Antibacterial activity against Haemophilus influenzae 49247 by broth microdilution method
How it was run: (§1)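 In vitro activity was read as the minimum inhibitory concentration (MIC) by broth microdilution and reported in μg/mL. The S. pneumoniae panel included erythromycin-resistant strains carrying mef or erm genes. Telithromycin and clarithromycin were run as comparators in every assay.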

Enterococcus faecalis [3] = assay: Antibacterial activity against Enterococcus faecalis 29212 by broth microdilution method; how it was run: as §1
Enterococcus faecalis [4] = assay: Antibacterial activity against Enterococcus faecalis bc11148-2 by broth microdilution method; how it was run: as §1
Streptococcus pyogenes = assay: Antibacterial activity against Streptococcus pyogenes 8668 by broth microdilution method; how it was run: as §1
Streptococcus pneumoniae [5] = assay: Antibacterial activity against Streptococcus pneumoniae 49619 by broth microdilution method; how it was run: as §1
Staphylococcus aureus [6] = assay: Antibacterial activity against Staphylococcus aureus 29213 by broth microdilution method; details: ATCC29213; how it was run: as §1
Staphylococcus aureus [7] = assay: Antibacterial activity against Staphylococcus aureus 33591 by broth microdilution method; how it was run: as §1
[8] = tested on: Staphylococcus epidermidis; assay: Antibacterial activity against Staphylococcus epidermidis 14990 by broth microdilution method; how it was run: as §1
[9] = tested on: Staphylococcus epidermidis; assay: Antibacterial activity against Staphylococcus epidermidis f50654 by broth microdilution method; how it was run: as §1
Streptococcus pneumoniae [10] = assay: Antibacterial activity against Streptococcus pneumoniae 297-749 by broth microdilution method; how it was run: as §1
Streptococcus pneumoniae [11] = assay: Antibacterial activity against Streptococcus pneumoniae 280-962 by broth microdilution method; how it was run: as §1
Streptococcus pneumoniae [12] = assay: Antibacterial activity against erythromycin-resistant Streptococcus pneumoniae erm 6849 by broth microdilution method
Streptococcus pneumoniae [13] = assay: Antibacterial activity against erythromycin-resistant Streptococcus pneumoniae mef S 3427 by broth microdilution method
Haemophilus influenzae [14] = assay: Antibacterial activity against Haemophilus influenzae 2762 by broth microdilution method; how it was run: as §1

Row | Structure (SMILES) | MIC (Streptococcus pneumoniae [1]) | MIC (Haemophilus influenzae [2]) | MIC (Enterococcus faecalis [3]) | MIC (Enterococcus faecalis [4]) | MIC (Streptococcus pyogenes) | MIC (Streptococcus pneumoniae [5]) | MIC (Staphylococcus aureus [6]) | MIC (Staphylococcus aureus [7]) | MIC [8] | MIC [9] | MIC (Streptococcus pneumoniae [10]) | MIC (Streptococcus pneumoniae [11]) | MIC (Streptococcus pneumoniae [12]) | MIC (Streptococcus pneumoniae [13]) | MIC (Haemophilus influenzae [14])
1 | CC[C@H]1OC(=O)[C@H](C)C(=O)[C@H](C)[C@@H](O[C@@H]2O[C@H](C)C[C@H](N(C)C)[C@H]2O)[C@](C)(OC)C[C@@H](C)C(=O)[C@H](C)[C@@H]2[C@@H]1OC(=O)N2CCCCc1ccnc2ccccc12 | 0.1 µg/mL (≈ 0.128 µM) | 1.56 µg/mL (≈ 1.99 µM) | ≤ 0.05 µg/mL | > 50 µg/mL | ≤ 0.05 µg/mL | ≤ 0.05 µg/mL | 0.1 µg/mL (≈ 0.128 µM) | > 50 µg/mL | 0.1 µg/mL (≈ 0.128 µM) | 0.1 µg/mL (≈ 0.128 µM) | ≤ 0.05 µg/mL | ≤ 0.05 µg/mL | 6.25 µg/mL (≈ 7.99 µM) |  | 
2 | CC[C@H]1OC(=O)[C@H](C)C(=O)[C@H](C)[C@@H](O[C@@H]2O[C@H](C)C[C@H](N(C)C)[C@H]2O)[C@](C)(OC)C[C@@H](C)C(=O)[C@H](C)[C@@H]2[C@@H]1OC(=O)N2CCCCn1cnc(-c2ccc(F)nc2)c1 | 0.78 µg/mL (≈ 0.956 µM) | 3.13 µg/mL (≈ 3.84 µM) | ≤ 0.05 µg/mL | 25 µg/mL (≈ 30.6 µM) | ≤ 0.05 µg/mL | ≤ 0.05 µg/mL | 0.2 µg/mL (≈ 0.245 µM) | > 50 µg/mL | 0.2 µg/mL (≈ 0.245 µM) | 0.78 µg/mL (≈ 0.956 µM) | ≤ 0.05 µg/mL | 0.2 µg/mL (≈ 0.245 µM) | 12.5 µg/mL (≈ 15.3 µM) | 0.78 µg/mL (≈ 0.956 µM) | 0.78 µg/mL (≈ 0.956 µM)
3 | CC[C@H]1OC(=O)[C@H](C)C(=O)[C@H](C)[C@@H](O[C@@H]2O[C@H](C)C[C@H](N(C)C)[C@H]2O)[C@](C)(OC)C[C@@H](C)C(=O)[C@H](C)[C@@H]2[C@@H]1OC(=O)N2CCCCn1cnc(-c2ccccc2)c1 | 0.2 µg/mL (≈ 0.251 µM) | 3.13 µg/mL (≈ 3.93 µM) | 0.1 µg/mL (≈ 0.125 µM) | > 50 µg/mL | ≤ 0.05 µg/mL | ≤ 0.05 µg/mL | 0.2 µg/mL (≈ 0.251 µM) | > 50 µg/mL | 0.1 µg/mL (≈ 0.125 µM) | 0.2 µg/mL (≈ 0.251 µM) | ≤ 0.05 µg/mL | ≤ 0.05 µg/mL | 0.78 µg/mL (≈ 0.979 µM) |  | 
4 | CC[C@H]1OC(=O)[C@H](C)C(=O)[C@H](C)[C@@H](O[C@@H]2O[C@H](C)C[C@H](N(C)C)[C@H]2O)[C@](C)(OC)C[C@@H](C)C(=O)[C@H](C)[C@@H]2[C@@H]1OC(=O)N2CCCCn1ccc2ccccc21 | 0.2 µg/mL (≈ 0.26 µM) | 6.25 µg/mL (≈ 8.12 µM) | 0.1 µg/mL (≈ 0.13 µM) | > 50 µg/mL | ≤ 0.05 µg/mL | ≤ 0.05 µg/mL | 0.4 µg/mL (≈ 0.519 µM) | > 50 µg/mL | 0.2 µg/mL (≈ 0.26 µM) | 0.4 µg/mL (≈ 0.519 µM) | ≤ 0.05 µg/mL | ≤ 0.05 µg/mL | 6.25 µg/mL (≈ 8.12 µM) |  | 
5 | CC[C@H]1OC(=O)[C@H](C)C(=O)[C@H](C)[C@@H](O[C@@H]2O[C@H](C)C[C@H](N(C)C)[C@H]2O)[C@](C)(OC)C[C@@H](C)C(=O)[C@H](C)[C@@H]2[C@@H]1OC(=O)N2CCCCn1ccc2ncccc21 | 0.2 µg/mL (≈ 0.259 µM) | 1.56 µg/mL (≈ 2.02 µM) | 0.1 µg/mL (≈ 0.13 µM) | 6.25 µg/mL (≈ 8.11 µM) | ≤ 0.05 µg/mL | ≤ 0.05 µg/mL | 0.2 µg/mL (≈ 0.259 µM) | > 50 µg/mL | 0.4 µg/mL (≈ 0.519 µM) | 0.4 µg/mL (≈ 0.519 µM) | ≤ 0.05 µg/mL | ≤ 0.05 µg/mL | 0.2 µg/mL (≈ 0.259 µM) |  | 0.78 µg/mL (≈ 1.01 µM)
6 | CC[C@H]1OC(=O)[C@H](C)C(=O)[C@H](C)[C@@H](O[C@@H]2O[C@H](C)C[C@H](N(C)C)[C@H]2O)[C@](C)(OC)C[C@@H](C)C(=O)[C@H](C)[C@@H]2[C@@H]1OC(=O)N2CCCC(C)(C)n1cnc2ncccc21 | 1.56 µg/mL (≈ 1.95 µM) | 6.25 µg/mL (≈ 7.81 µM) | ≤ 0.05 µg/mL | 1.56 µg/mL (≈ 1.95 µM) | ≤ 0.05 µg/mL | ≤ 0.05 µg/mL | 0.2 µg/mL (≈ 0.25 µM) | > 50 µg/mL | 0.1 µg/mL (≈ 0.125 µM) | 0.1 µg/mL (≈ 0.125 µM) | ≤ 0.05 µg/mL | ≤ 0.05 µg/mL | 6.25 µg/mL (≈ 7.81 µM) | 0.2 µg/mL (≈ 0.25 µM) | 1.56 µg/mL (≈ 1.95 µM)
7 | CC[C@H]1OC(=O)[C@H](C)C(=O)[C@H](C)[C@@H](O[C@@H]2O[C@H](C)C[C@H](N(C)C)[C@H]2O)[C@](C)(OC)C[C@@H](C)C(=O)[C@H](C)[C@@H]2[C@@H]1OC(=O)N2CCCCn1cnc2cccnc21 | 0.78 µg/mL (≈ 1.01 µM) | 3.13 µg/mL (≈ 4.05 µM) | ≤ 0.05 µg/mL | 50 µg/mL (≈ 64.8 µM) | ≤ 0.05 µg/mL | ≤ 0.05 µg/mL | 0.2 µg/mL (≈ 0.259 µM) | > 50 µg/mL | 0.2 µg/mL (≈ 0.259 µM) | 0.4 µg/mL (≈ 0.518 µM) | ≤ 0.05 µg/mL | ≤ 0.05 µg/mL | 0.78 µg/mL (≈ 1.01 µM) |  | 
8 | CC[C@H]1OC(=O)[C@H](C)C(=O)[C@H](C)[C@@H](O[C@@H]2O[C@H](C)C[C@H](N(C)C)[C@H]2O)[C@](C)(OC)C[C@@H](C)C(=O)[C@H](C)[C@H]2N(CCCCn3cnc(-c4cccnc4)c3)C(=O)O[C@]12C [TELITHROMYCIN] | 0.4 µg/mL (≈ 0.493 µM) |  |  |  |  |  |  |  |  |  |  |  |  |  | 
